Test results from ChEMBL document CHEMBL4689842, “EUbOPEN Chemogenomics Library wave 1” (2021).

Test system: Fibroblast
Assay: Multiplex assay against human fibroblast
Type: toxicity, cell-based
In short: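 With compound added, live cells were imaged on a CQ1 microscope at 37°C and 5% CO2; staining with Hoechst33342, BioTracker Green Microtubule Cytoskeleton Dye, MitoTracker Red and Annexin V Alexa Fluor 680 had been done at seeding. The CellPathfinder machine-learning gating scheme split cells into Hoechst high-intensity objects or normal cells, normal cells into healthy, pyknosed or fragmented nuclei, and pyknosed cells into mitotic or apoptotic. The tubulin, mitochondrial-mass and membrane-permeability phenotypes are per cents of healthy-nucleus cells.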

[1] = 12 h, 1 µM, compound concentration 1 uM, replicate 1
[2] = 12 h, 1 µM, compound concentration 1 uM, replicate 2
[3] = 12 h, 10 µM, compound concentration 10 uM, replicate 1
[4] = 12 h, 10 µM, compound concentration 10 uM, replicate 2
[5] = 24 h, 1 µM, compound concentration 1 uM, replicate 1
[6] = 24 h, 1 µM, compound concentration 1 uM, replicate 2
[7] = 24 h, 10 µM, compound concentration 10 uM, replicate 1
[8] = 24 h, 10 µM, compound concentration 10 uM, replicate 2
[9] = 48 h, 1 µM, compound concentration 1 uM, replicate 1
[10] = 48 h, 1 µM, compound concentration 1 uM, replicate 2
[11] = 48 h, 10 µM, compound concentration 10 uM, replicate 1
[12] = 48 h, 10 µM, compound concentration 10 uM, replicate 2

For O=C1NC(=O)C(c2cnc3ccccn23)=C1c1cn2c3c(cc(F)cc13)CN(C(=O)N1CCCCC1)CC2 [LY-2090314], the “Population Apoptotic (%)” value [1] was 60%, the “Population Fragmented Nuclei (%)” value [1] was 16% and the “Population Healthy Nuclei (%)” value [1] was 32%. For the same molecule, the “Population Hoechst High Intensity Objects (%)” value [1] was 11%, the “Population Membrane Permeable-Phenotype (%)” value [1] was 29% and the “Population Mitochondria Different-Phenotype (%)” value [1] was 22%. For the same molecule, the “Population Mitotic Cells (%)” value [1] was 40%, the “Population Normal (%)” value [1] was 88% and the “Population Pyknosed Nuclei (%)” value [1] was 51%. The “Population Tubulin-Different-Phenotype (%)” value [1] was 89%, the “Total Cell Count” value [1] was 166 and the “Population Apoptotic (%)” value [2] was 80%. The “Population Fragmented Nuclei (%)” value [2] was 3%, the “Population Healthy Nuclei (%)” value [2] was 87% and the “Population Hoechst High Intensity Objects (%)” value [2] was 12%. For the same molecule, the “Population Membrane Permeable-Phenotype (%)” value [2] was 6%, the “Population Mitochondria Different-Phenotype (%)” value [2] was 16% and the “Population Mitotic Cells (%)” value [2] was 20%. The “Population Normal (%)” value [2] was 87%, the “Population Pyknosed Nuclei (%)” value [2] was 9% and the “Population Tubulin-Different-Phenotype (%)” value [2] was 22%. The “Total Cell Count” value [2] was 85, the “Population Apoptotic (%)” value [3] was 61% and the “Population Fragmented Nuclei (%)” value [3] was 23%. The “Population Healthy Nuclei (%)” value [3] was 31%, the “Population Hoechst High Intensity Objects (%)” value [3] was 6% and the “Population Membrane Permeable-Phenotype (%)” value [3] was 50%. For the same molecule, the “Population Mitochondria Different-Phenotype (%)” value [3] was 26%, the “Population Mitotic Cells (%)” value [3] was 38% and the “Population Normal (%)” value [3] was 93%. The “Population Pyknosed Nuclei (%)” value [3] was 44%, the “Population Tubulin-Different-Phenotype (%)” value [3] was 86% and the “Total Cell Count” value [3] was 101. The “Population Apoptotic (%)” value [4] was 100%, the “Population Fragmented Nuclei (%)” value [4] was 9% and the “Population Healthy Nuclei (%)” value [4] was 74%. The “Population Hoechst High Intensity Objects (%)” value [4] was 10%, the “Population Membrane Permeable-Phenotype (%)” value [4] was 40% and the “Population Mitochondria Different-Phenotype (%)” value [4] was 96%. For the same molecule, the “Population Mitotic Cells (%)” value [4] was 0%, the “Population Normal (%)” value [4] was 89% and the “Population Pyknosed Nuclei (%)” value [4] was 16%. The “Population Tubulin-Different-Phenotype (%)” value [4] was 96%, the “Total Cell Count” value [4] was 63 and the “Population Apoptotic (%)” value [5] was 64%. The “Population Fragmented Nuclei (%)” value [5] was 25%, the “Population Healthy Nuclei (%)” value [5] was 36% and the “Population Hoechst High Intensity Objects (%)” value [5] was 7%. The “Population Membrane Permeable-Phenotype (%)” value [5] was 26%, the “Population Mitochondria Different-Phenotype (%)” value [5] was 17% and the “Population Mitotic Cells (%)” value [5] was 35%. The “Population Normal (%)” value [5] was 92%, the “Population Pyknosed Nuclei (%)” value [5] was 38% and the “Population Tubulin-Different-Phenotype (%)” value [5] was 86%. For the same molecule, the “Total Cell Count” value [5] was 156, the “Population Apoptotic (%)” value [6] was 80% and the “Population Fragmented Nuclei (%)” value [6] was 4%. For the same molecule, the “Population Healthy Nuclei (%)” value [6] was 87%, the “Population Hoechst High Intensity Objects (%)” value [6] was 13% and the “Population Membrane Permeable-Phenotype (%)” value [6] was 7%. The “Population Mitochondria Different-Phenotype (%)” value [6] was 22%, the “Population Mitotic Cells (%)” value [6] was 20% and the “Population Normal (%)” value [6] was 86%. For the same molecule, the “Population Pyknosed Nuclei (%)” value [6] was 8%, the “Population Tubulin-Different-Phenotype (%)” value [6] was 18% and the “Total Cell Count” value [6] was 82. The “Population Apoptotic (%)” value [7] was 70%, the “Population Fragmented Nuclei (%)” value [7] was 24% and the “Population Healthy Nuclei (%)” value [7] was 34%. The “Population Hoechst High Intensity Objects (%)” value [7] was 11%, the “Population Membrane Permeable-Phenotype (%)” value [7] was 41% and the “Population Mitochondria Different-Phenotype (%)” value [7] was 58%. For the same molecule, the “Population Mitotic Cells (%)” value [7] was 29%, the “Population Normal (%)” value [7] was 88% and the “Population Pyknosed Nuclei (%)” value [7] was 41%. The “Population Tubulin-Different-Phenotype (%)” value [7] was 87%, the “Total Cell Count” value [7] was 102 and the “Population Apoptotic (%)” value [8] was 81%. For the same molecule, the “Population Fragmented Nuclei (%)” value [8] was 11%, the “Population Healthy Nuclei (%)” value [8] was 64% and the “Population Hoechst High Intensity Objects (%)” value [8] was 4%. For the same molecule, the “Population Membrane Permeable-Phenotype (%)” value [8] was 37%, the “Population Mitochondria Different-Phenotype (%)” value [8] was 96% and the “Population Mitotic Cells (%)” value [8] was 18%. The “Population Normal (%)” value [8] was 95%, the “Population Pyknosed Nuclei (%)” value [8] was 24% and the “Population Tubulin-Different-Phenotype (%)” value [8] was 96%. The “Total Cell Count” value [8] was 72, the “Population Apoptotic (%)” value [9] was 79% and the “Population Fragmented Nuclei (%)” value [9] was 36%. For the same molecule, the “Population Healthy Nuclei (%)” value [9] was 22%, the “Population Hoechst High Intensity Objects (%)” value [9] was 6% and the “Population Membrane Permeable-Phenotype (%)” value [9] was 14%. For the same molecule, the “Population Mitochondria Different-Phenotype (%)” value [9] was 25%, the “Population Mitotic Cells (%)” value [9] was 20% and the “Population Normal (%)” value [9] was 93%. The “Population Pyknosed Nuclei (%)” value [9] was 41%, the “Population Tubulin-Different-Phenotype (%)” value [9] was 85% and the “Total Cell Count” value [9] was 127. The “Population Apoptotic (%)” value [10] was 75%, the “Population Fragmented Nuclei (%)” value [10] was 55% and the “Population Healthy Nuclei (%)” value [10] was 29%. For the same molecule, the “Population Hoechst High Intensity Objects (%)” value [10] was 8%, the “Population Membrane Permeable-Phenotype (%)” value [10] was 26% and the “Population Mitochondria Different-Phenotype (%)” value [10] was 26%. For the same molecule, the “Population Mitotic Cells (%)” value [10] was 25%, the “Population Normal (%)” value [10] was 91% and the “Population Pyknosed Nuclei (%)” value [10] was 15%. The “Population Tubulin-Different-Phenotype (%)” value [10] was 69%, the “Total Cell Count” value [10] was 86 and the “Population Apoptotic (%)” value [11] was 73%. The “Population Fragmented Nuclei (%)” value [11] was 28%, the “Population Healthy Nuclei (%)” value [11] was 25% and the “Population Hoechst High Intensity Objects (%)” value [11] was 15%. The “Population Membrane Permeable-Phenotype (%)” value [11] was 28%, the “Population Mitochondria Different-Phenotype (%)” value [11] was 57% and the “Population Mitotic Cells (%)” value [11] was 26%. The “Population Normal (%)” value [11] was 84%, the “Population Pyknosed Nuclei (%)” value [11] was 46% and the “Population Tubulin-Different-Phenotype (%)” value [11] was 71%. The “Total Cell Count” value [11] was 97, the “Population Apoptotic (%)” value [12] was 93% and the “Population Fragmented Nuclei (%)” value [12] was 10%. The “Population Healthy Nuclei (%)” value [12] was 61%, the “Population Hoechst High Intensity Objects (%)” value [12] was 16% and the “Population Membrane Permeable-Phenotype (%)” value [12] was 5%. For the same molecule, the “Population Mitochondria Different-Phenotype (%)” value [12] was 85%, the “Population Mitotic Cells (%)” value [12] was 6% and the “Population Normal (%)” value [12] was 83%. The “Population Pyknosed Nuclei (%)” value [12] was 27%, the “Population Tubulin-Different-Phenotype (%)” value [12] was 85% and the “Total Cell Count” value [12] was 66.
